IC50 and IC90 data for 12 compounds are collected here from ChEMBL document CHEMBL1133755, “Synthesis of fluorosugar analogues of 2,5,6-trichloro-1-(beta-D-ribofuranosyl)benzimidazole as antivirals with potentially increased glycosidic bond stability” (J Med Chem, 2000).

In assay [1] the test system is HFF. In words: Compound was tested for visual cytotoxicity on human foreskin fibroblasts (HFF) cells. It is filed as functional, cell-based. The method, boiled down: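 Cytotoxicity in HFF cells scored visually at the time HCMV plaques were counted. Results from duplicate experiments.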
Another assay deals with Human alphaherpesvirus 1. Kind of assay: Compound was tested for antiviral activity against herpes simplex virus type 1 (HSV-1). Format: functional, organism-based. In a few lines: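 HSV-1 activity read by ELISA in quadruplicate wells, with the plaque assay used for the DHPG control. Value reported as IC50. Top concentration tested 10 or 100.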
The nature of assay [2]: Compound was tested for inhibition activity of human oral carcinoma cell line (KB ) cells in quadruplicate assay. Format: functional, cell-based. The method, boiled down: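 KB cell growth inhibition was run in quadruplicate wells and reported as IC50, meaning the concentration that halves growth. Values marked > indicate that 50% inhibition was not reached at the highest concentration tested.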

In assay [3] the test system is HFF. Kind of assay: Compound was tested for antiviral activity against human cytomegalovirus (HCMV) by plaque reduction assay using HFF cells. Format: functional, cell-based. The method, boiled down: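 HCMV plaque reduction assay in HFF cells, run in duplicate. Value reported as IC50. Highest concentration tested 10 or 100.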
In general terms: Plaque reduction counts the foci of infection that form in a cell layer.

The test system of assay [4] is HFF. In words: Compound was tested for antiviral activity against human cytomegalovirus (HCMV) by yield reduction assay using HFF cells. Format: functional. The method, boiled down:
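HCMV yield reduction assay in HFF cells, run in duplicate. Value reported as IC90. Highest concentration tested 10 or 100.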

pIC50: −log10 of the molar value. Some results are limits rather than exact numbers.

As for `O[C@H]1[C@H](OC(c2ccccc2)(c2ccccc2)c2ccccc2)[C@@H](COC(c2ccccc2)(c2ccccc2)c2ccccc2)O[C@H]1n1c(Cl)nc2cc(Cl)c(Cl)cc21`, the pIC50 in the assay on HFF [1] is below 4.00; in the assay with Human alphaherpesvirus 1 it was below 4.00; in assay [2], below 4.00; with HFF [3], below 5.00.
With `O=C(OC[C@H]1O[C@@H](n2c(Cl)nc3cc(Cl)c(Cl)cc32)[C@@H](F)[C@@H]1OC(=O)c1ccccc1)c1ccccc1`, the pIC50 in assay [2] was 4.00.
As to `OC[C@H]1O[C@@H](n2c(Cl)nc3cc(Cl)c(Cl)cc32)[C@@H](F)[C@@H]1O`, the negative-log IC50 (pIC50) in the assay on HFF [1] was 4.49; in the assay on Human alphaherpesvirus 1 it was 4.30; in assay [2], 4.22; in the assay on HFF [3], 5.10. Moreover, the concentration for an effect of 90% (IC90) in the assay on HFF [4] came out at 8 µM.
As for `OC[C@H]1O[C@@H](n2c(Br)nc3cc(Cl)c(Cl)cc32)[C@H](F)[C@@H]1O`, the pIC50 with HFF [1] was 4.00; with Human alphaherpesvirus 1 it was below 4.00; in assay [2], 4.10; in the assay with HFF [3], 4.77.
On the same counts, the results for `CC(C)Nc1nc2cc(Cl)c(Cl)cc2n1[C@@H]1O[C@H](CO)[C@@H](O)[C@H]1F` are below 4.00, below 4.00, below 4.00 and below 4.00.
For `Nc1nc2c(ncn2COC(CO)CO)c(=O)[nH]1` [GANCICLOVIR], the negative logarithm of the IC50 (pIC50) (with HFF [1]; in assay [2]) was below 4.00 each time. In the assay on HFF [4], this compound came in with an IC90 of 1.6 µM.
In assay [2], `OC[C@H]1O[C@@H](n2cnc3cc(Cl)c(Cl)cc32)[C@H](O)[C@@H]1O` [DICHLORORIBOBENZIMIDAZOLE] had a pIC50 of 4.44. The compound further yielded an IC90 in the assay on HFF [4] of 19 µM.
On the same counts, the results for `OC[C@H]1O[C@@H](n2c(Cl)nc3cc(Cl)c(Cl)cc32)[C@H](O)[C@@H]1O` are 3.68 and 1.4 µM.
On the same counts, the results for `OC[C@H]1O[C@@H](n2c(Br)nc3cc(Cl)c(Cl)cc32)[C@H](O)[C@@H]1O` are below 4.00 and 0.2 µM.
Consider `OC[C@H]1O[C@@H](n2c(Cl)nc3cc(Cl)c(Cl)cc32)C(O)[C@@H]1F` (stereo not given in full), for which the pIC50 is 4.40 in the assay with HFF [1], below 4.00 in the assay on Human alphaherpesvirus 1, below 4.00 in assay [2] and 5.03 with HFF [3]. This compound also displayed an IC90 with HFF [4] of 13 µM.
`Clc1cc2nc(Cl)n([C@@H]3O[C@H](COC(c4ccccc4)(c4ccccc4)c4ccccc4)[C@@H](OC(c4ccccc4)(c4ccccc4)c4ccccc4)[C@@H]3OC(c3ccccc3)(c3ccccc3)c3ccccc3)c2cc1Cl`: the negative logarithm of the IC50 (pIC50) was below 4.00 with HFF [1], below 4.00 with Human alphaherpesvirus 1, below 4.00 in assay [2] and below 5.00 in the assay with HFF [3].
`OC[C@H]1O[C@@H](n2cnc3cc(Cl)c(Cl)cc32)[C@H](F)[C@@H]1O`: the pIC50 (with HFF [1]; with Human alphaherpesvirus 1; in assay [2]; in the assay with HFF [3]) was below 4.00 each time.

As a reminder, the pIC50 is −log10 of the IC50, conventionally taken in molar units. A high value points to a low IC50. By IC90 is commonly meant the concentration needed for an effect of 90%.
